Active and inactive are the calls of the source. No cut-off for these calls is given here.
Experiments:
[1] = biological target: T1, Glucagon-like peptide 1 receptor (Rattus norvegicus) (UniProt P32301); assay: Inhibition of [125I]GLP1 (7-36) amide binding to rat GLP1R expressed in HEK293 cells relative to untreated control; assay type: cell-based; set-up: concentration or dose not given beside the values; details: concentration not given here
T1 sequence (whole entry): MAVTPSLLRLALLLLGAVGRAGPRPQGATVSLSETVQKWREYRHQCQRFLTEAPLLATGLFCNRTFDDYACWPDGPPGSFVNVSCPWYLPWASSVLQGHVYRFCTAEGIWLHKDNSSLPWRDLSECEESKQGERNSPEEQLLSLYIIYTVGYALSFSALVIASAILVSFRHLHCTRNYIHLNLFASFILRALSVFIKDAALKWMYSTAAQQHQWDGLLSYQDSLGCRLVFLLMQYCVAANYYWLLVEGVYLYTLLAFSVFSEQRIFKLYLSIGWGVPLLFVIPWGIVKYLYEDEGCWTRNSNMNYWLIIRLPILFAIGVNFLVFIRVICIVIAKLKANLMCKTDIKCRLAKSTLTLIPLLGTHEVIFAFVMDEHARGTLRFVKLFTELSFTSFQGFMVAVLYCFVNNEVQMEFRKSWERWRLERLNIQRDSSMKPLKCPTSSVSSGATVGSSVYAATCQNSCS
In short: (§1)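 Membranes (17 μg protein) from HEK293 cells stably expressing rat GLP-1R were preincubated 5 h at 4 °C with FlashBlue beads (150 μg). Then 40 pM [125I]GLP-1(7−36) amide or [125I]Exendin(9−39) was added with aprotinin 2 μg/mL, leupeptin 100 μM and test compound at varied concentrations. Incubated overnight at 4 °C, then bound radioactivity counted. Mean ± SEM of two independent experiments.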

[2] = biological target: T1, Glucagon-like peptide 1 receptor (Rattus norvegicus); assay: Inhibition of [125I]Exendin (9-39) binding to rat GLP1R expressed in HEK293 cells; assay type: cell-based; set-up: concentration or dose not given beside the values; details: concentration not given here; in short: as §1
[3] = biological target: T2, Glucagon-like peptide 1 receptor (Rattus norvegicus, UniProt P32301); assay: Inhibition of [125I]GLP1 (7-36) amide binding to rat GLP1R expressed in HEK293 cells; assay type: cell-based; in short: as §1
T2 sequence (P32301 whole entry): T1 sequence (whole entry)

[4] = biological target: T1, Glucagon-like peptide 1 receptor (Rattus norvegicus); assay: Agonist activity at rat GLP1R expressed in HEK293 cells assessed as stimulation of cAMP levels incubated for 6 hrs by multiple response element/cAMP response element (MRE/CRE)-driven reporter gene assay relative to 10 nM GLP1; assay type: functional, cell-based
In short: (§2)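 Stable HEK293 line co-expressing rat GLP-1R (pCMV-Tag2B) and a luciferase reporter with 3× MRE plus 1× CRE, seeded at 40000 cells/well and cultured overnight. Compounds in DMSO or GLP-1(7−37) were added for 6 h, then cells were lysed and luciferase read (Steady-Glo). The 10 nM GLP-1 maximum was taken as 100%. Mean ± SEM of two independent experiments; some values come from a single run.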

[5] = biological target: T2, Glucagon-like peptide 1 receptor; assay: Agonist activity at rat GLP1R expressed in HEK293 cells assessed as stimulation of cAMP levels incubated for 6 hrs by multiple response element/cAMP response element (MRE/CRE)-driven reporter gene assay; assay type: functional, cell-based; in short: as §2
[6] = biological target: T3, Glucagon-like peptide 2 receptor (Homo sapiens) (UniProt O95838); assay: Agonist activity at human GLP2R expressed in HEK293 cells assessed as stimulation of cAMP levels incubated for 6 hrs by multiple response element/cAMP response element (MRE/CRE)-driven reporter gene assay; assay type: functional, cell-based
T3 sequence (whole entry): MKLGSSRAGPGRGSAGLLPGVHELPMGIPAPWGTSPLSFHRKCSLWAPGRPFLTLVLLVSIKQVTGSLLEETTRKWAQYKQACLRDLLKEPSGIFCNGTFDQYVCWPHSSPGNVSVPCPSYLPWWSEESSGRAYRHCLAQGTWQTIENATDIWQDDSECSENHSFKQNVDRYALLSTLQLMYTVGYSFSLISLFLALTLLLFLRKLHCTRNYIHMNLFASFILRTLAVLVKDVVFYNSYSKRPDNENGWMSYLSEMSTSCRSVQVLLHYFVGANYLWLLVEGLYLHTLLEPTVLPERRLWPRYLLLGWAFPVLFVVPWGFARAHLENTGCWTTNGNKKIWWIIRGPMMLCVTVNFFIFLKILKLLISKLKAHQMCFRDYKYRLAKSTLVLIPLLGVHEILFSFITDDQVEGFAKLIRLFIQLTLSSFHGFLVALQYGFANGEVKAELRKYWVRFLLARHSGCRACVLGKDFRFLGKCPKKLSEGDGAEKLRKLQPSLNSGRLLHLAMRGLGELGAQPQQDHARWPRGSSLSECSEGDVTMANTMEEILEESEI
In short: (§3)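 HEK293 cells transiently cotransfected with human GLP-2 receptor or glucagon receptor expression vector plus a luciferase reporter carrying three copies of multiple response element and one cAMP response element. Luciferase activity at different compound concentrations was expressed relative to the respective native peptide (GLP-2 or glucagon, 100%). Mean ± SEM of triplicate experiments.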

[7] = biological target: Glucagon receptor (Homo sapiens) (UniProt P47871); assay: Agonist activity at human glucagon receptor expressed in HEK293 cells assessed as stimulation of cAMP levels incubated for 6 hrs by multiple response element/cAMP response element (MRE/CRE)-driven reporter gene assay; assay type: functional, cell-based; in short: as §3
Chain of Glucagon receptor (Homo sapiens) (P47871 whole entry): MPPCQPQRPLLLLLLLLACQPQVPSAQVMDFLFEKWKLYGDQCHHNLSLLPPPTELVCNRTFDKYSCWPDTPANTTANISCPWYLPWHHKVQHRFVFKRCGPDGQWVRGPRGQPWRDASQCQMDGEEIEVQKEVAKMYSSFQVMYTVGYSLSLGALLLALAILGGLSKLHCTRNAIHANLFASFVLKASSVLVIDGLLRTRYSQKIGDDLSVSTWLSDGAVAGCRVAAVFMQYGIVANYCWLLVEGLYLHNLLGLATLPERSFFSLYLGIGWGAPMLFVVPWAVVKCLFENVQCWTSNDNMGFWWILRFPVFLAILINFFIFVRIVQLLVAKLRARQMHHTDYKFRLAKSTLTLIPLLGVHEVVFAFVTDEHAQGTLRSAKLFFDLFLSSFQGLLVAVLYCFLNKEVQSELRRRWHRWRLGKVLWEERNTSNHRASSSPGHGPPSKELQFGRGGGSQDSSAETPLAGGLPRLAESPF

[8] = system: Mus musculus; assay: Reduction of body weight in C57BL/6J mouse diet-induced obesity model at 3 mg, ip dosed 3 times per week for 28 days by chronic weight loss study; assay type: functional, organism-based
In short: (§4)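 Male C57BL/6J mice (8 weeks at start, 18−20 g) kept on high-fat diet (60% fat) for 12 weeks, then randomised by body weight to groups of n = 8−9. Dosed ip Monday/Wednesday/Friday for 28 days with 0, 0.3, 1 or 3 mg in 1% DMSO/20% PEG400/saline, pH 7.4. Body weight recorded daily; a standard-chow group (n = 8) served as reference.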

[9] = system: Mus musculus; assay: Inhibition of acute food intake in intraperitoneally dosed C57BL/6J mouse measured 6 hrs post dose; assay type: functional, organism-based
In short: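 Male C57BL/6J mice (6 weeks, 18−20 g) fasted overnight and given a single ip dose of 0.1, 0.3, 1 or 3 mg or vehicle (1% DMSO, 20% PEG400 in saline). Mice housed singly with a preweighed food pellet, reweighed every 15 or 30 min for 6 h to give cumulative intake. n ≥ 6 per group; mean ± SEM.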

[10] = system: Mus musculus; assay: Reduction of body weight in C57BL/6J mouse diet-induced obesity model dosed intraperitoneally 3 times per week for 28 days by chronic weight loss study; assay type: functional, organism-based; in short: as §4

inhibition [1] [%]	inhibition [2] [%]	IC50 [3] [nM]	Efficacy [4] [%]	EC50 [5] [nM]	Activity [6]	Compound	Activity [7]	Activity [8]	inhibition [9]	Activity [10]
100	97	1	100	0.09	inactive	CC[C@H](C)[C@H](NC(=O)[C@H](Cc1ccccc1)NC(=O)[C@H](CCC(=O)O)NC(=O)[C@H](CCCCN)NC(=O)[C@H](C)NC(=O)[C@H](C)NC(=O)[C@H](CCC(N)=O)NC(=O)CNC(=O)[C@H](CCC(=O)O)NC(=O)[C@H](CC(C)C)NC(=O)[C@H](Cc1ccc(O)cc1)NC(=O)[C@H](CO)NC(=O)[C@H](CO)NC(=O)[C@@H](NC(=O)[C@H](CC(=O)O)NC(=O)[C@H](CO)NC(=O)[C@@H](NC(=O)[C@H](Cc1ccccc1)NC(=O)[C@@H](NC(=O)CNC(=O)[C@H](CCC(=O)O)NC(=O)[C@H](C)NC(=O)[C@H](Cc1cnc[nH]1)NC(=O)[C@H](CCCNC(=N)N)NC(=O)[C@H](CCC(=O)O)NC(=O)[C@H](Cc1ccccc1)NC(=O)[C@H](CCC(=O)O)NC(=O)[C@H](CC(=O)O)NC(=O)[C@@H](N)Cc1cnc[nH]1)[C@@H](C)O)[C@@H](C)O)C(C)C)C(=O)N[C@@H](C)C(=O)N[C@@H](Cc1c[nH]c2ccccc12)C(=O)N[C@@H](CC(C)C)C(=O)N[C@H](C(=O)N[C@@H](CCCCN)C(=O)NCC(=O)N[C@@H](CCCNC(=N)N)C(=O)NCC(=O)O)C(C)C	–	–	–	–
87.2	63.1	–	96.7	–	inactive	COc1cc([C@H]2[C@](NC(=O)c3ccc(NC(=O)OC(C)(C)C)cc3)(C(=O)O)[C@@H](c3ccc(OC(=O)c4cccs4)c(OC)c3)[C@]2(NC(=O)c2ccc(NC(=O)OC(C)(C)C)cc2)C(=O)O)ccc1OC(=O)c1cccs1 (stereo in doubt; 3)	inactive	Active	–	–
–	–	–	–	–	–	GLUCAGON	Active	–	–	–
–	–	–	–	–	Active	CC[C@H](C)[C@H](NC(=O)[C@H](Cc1ccccc1)NC(=O)[C@H](CC(=O)O)NC(=O)[C@H](CCCNC(=N)N)NC(=O)[C@H](C)NC(=O)[C@H](C)NC(=O)[C@H](CC(C)C)NC(=O)[C@H](CC(N)=O)NC(=O)[C@H](CC(=O)O)NC(=O)[C@H](CC(C)C)NC(=O)[C@@H](NC(=O)[C@@H](NC(=O)[C@H](CC(N)=O)NC(=O)[C@H](CCSC)NC(=O)[C@H](CCC(=O)O)NC(=O)[C@H](CC(=O)O)NC(=O)[C@H](CO)NC(=O)[C@H](Cc1ccccc1)NC(=O)[C@H](CO)NC(=O)CNC(=O)[C@H](CC(=O)O)NC(=O)[C@H](C)NC(=O)[C@@H](N)Cc1cnc[nH]1)[C@@H](C)O)[C@@H](C)CC)C(=O)N[C@@H](CC(N)=O)C(=O)N[C@@H](Cc1c[nH]c2ccccc12)C(=O)N[C@@H](CC(C)C)C(=O)N[C@H](C(=O)N[C@@H](CCC(N)=O)C(=O)N[C@H](C(=O)N[C@@H](CCCCN)C(=O)N[C@H](C(=O)N[C@H](C(=O)N[C@@H](CC(=O)O)C(=O)N[C@@H](CCCNC(=N)N)C(=O)O)[C@@H](C)O)[C@@H](C)CC)[C@@H](C)O)[C@@H](C)CC	–	–	–	–
58.2	49.7	300	73.6	203	–	COc1cc([C@H]2[C@](NC(=O)c3ccc(NC(=O)C(C)C)cc3)(C(=O)O)[C@@H](c3ccc(OC(=O)c4cccs4)c(OC)c3)[C@]2(NC(=O)c2ccc(NC(=O)C(C)C)cc2)C(=O)O)ccc1OC(=O)c1cccs1	–	–	Active	Dose-dependent effect
< 15	< 15	> 20000	< 15	> 20000	–	CC(C)(C)OC(=O)Nc1ccc(C(=O)N[C@]2(C(=O)O)[C@H](c3cccc(OCc4ccccc4)c3)[C@@](NC(=O)c3ccc(NC(=O)OC(C)(C)C)cc3)(C(=O)O)[C@@H]2c2cccc(OCc3ccccc3)c2)cc1	–	–	–	–
< 15	< 15	> 20000	< 15	> 20000	–	COc1cc([C@H]2[C@](NC(=O)c3ccc(NC(=O)OC(C)(C)C)cc3)(C(N)=O)[C@@H](c3ccc(OC(=O)c4cccs4)c(OC)c3)[C@]2(NC(=O)c2ccc(NC(=O)OC(C)(C)C)cc2)C(N)=O)ccc1OC(=O)c1cccs1	–	–	–	–
